Assay results gathered from unrelated publications.
Target: Serine/threonine-protein kinase NLK (NLK, Homo sapiens, UniProt Q9UBE8)
One construct used (Q9UBE8 1-527): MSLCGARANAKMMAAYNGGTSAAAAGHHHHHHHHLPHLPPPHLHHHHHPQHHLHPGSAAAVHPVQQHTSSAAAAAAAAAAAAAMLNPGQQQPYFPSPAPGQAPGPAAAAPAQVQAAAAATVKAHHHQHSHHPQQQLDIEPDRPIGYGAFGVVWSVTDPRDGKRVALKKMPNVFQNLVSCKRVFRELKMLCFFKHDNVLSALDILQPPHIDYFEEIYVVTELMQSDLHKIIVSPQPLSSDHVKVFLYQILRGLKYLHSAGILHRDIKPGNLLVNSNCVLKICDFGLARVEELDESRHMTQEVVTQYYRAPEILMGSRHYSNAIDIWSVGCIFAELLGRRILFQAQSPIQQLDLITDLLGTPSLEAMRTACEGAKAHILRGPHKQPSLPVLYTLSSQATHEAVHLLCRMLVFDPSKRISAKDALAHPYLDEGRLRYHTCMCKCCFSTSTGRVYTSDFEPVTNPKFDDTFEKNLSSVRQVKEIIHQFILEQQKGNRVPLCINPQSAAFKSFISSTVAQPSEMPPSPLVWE

COc1cc(-c2cn(C3CCc4c(F)cccc4N(CC(F)(F)F)C3=O)nn2)ccc1-n1cnc(C)c1 (stereo not shown)
remaining binding (cell-free assay, competition with immobilised ligand; 1 µM): 100%

CC(C)(C)c1nc(-c2cccc(NS(=O)(=O)c3c(F)cccc3F)c2F)c(-c2ccnc(N)n2)s1
remaining activity (enzyme activity, inhibitor, radiometric; 1 µM): 78%

O=C(Nc1cnn(-c2csc(C(=O)NC3COC3)c2)c1)Nc1ccccc1Cl
remaining activity (enzyme activity, inhibitor; 5 µM): 99.5%

COc1cc(Cl)c(C(=O)N[C@@H](CN[C@H]2CC[C@@H](N)CC2)Cc2ccc(C#N)cc2)cc1-c1ccc(CN[C@H](C)c2ccc(C)cc2)o1
remaining activity (enzyme activity, inhibitor; 1 µM): 88%

CS(=O)(=O)c1cc(C2(NC(=O)c3cncc4c3cnn4-c3ccc(F)cc3)CC2)ccn1
remaining binding (cell-free assay, competition with immobilised ligand; 1 µM): 100%

Cc1cnc(NC2CCOCC2)nc1-n1cnc(C(=O)NC(CN)c2cc(F)cc(Cl)c2)c1 (stereo not shown)
remaining activity (enzyme activity, inhibitor, radiometric; 1 µM): 47%

C[C@H](c1ccnc(Nc2nc3ccc(-c4cc(N(C)C)ncn4)cc3[nH]2)c1)N1CCN(C(=O)CC(F)(F)F)CC1
remaining binding (cell-free assay, competition with immobilised ligand; 0.1 µM): 88%

N#CCCc1ccc2c(c1)-c1[nH]c3ccc([N+](=O)[O-])cc3c1CC(=O)N2
remaining signal (cell-free assay; 0.5 µM): 89.7%

CCN(CC)CCNC(=O)c1c(C)[nH]c(/C=C2\C(=O)Nc3ccc(F)cc32)c1C
inhibition (enzyme activity, inhibitor; 0.3 µM): -7%

O=C(NCc1ncc(C(F)(F)F)cc1Cl)c1ccc2c(c1)C1(CCS(=O)(=O)CC1)[C@H](C1CC1)N2S(=O)(=O)c1ccc(F)cc1
remaining binding (cell-free assay, competition with immobilised ligand; 1 µM): 100%

Cc1ccc(C(=O)Nc2ccc(CN3CCN(C)CC3)c(C(F)(F)F)c2)cc1C#Cc1cnc2cccnn12
remaining signal (cell-free assay; 23.5 nM): 52%

Cc1cc(NC(=O)c2cccc3cc(-c4cccc5[nH]nc(N)c45)ccc23)ccc1F
activity vs control (enzyme activity, inhibitor; 0.1 µM): 97%

CC(C)(O)c1cncc(-c2nc3ccc(F)cc3n2C2CC2)c1
remaining binding (cell-free assay, competition with immobilised ligand; 1 µM): 100%

Cc1ccc(Nc2nccc(N(C)c3ccc4c(C)n(C)nc4c3)n2)cc1S(N)(=O)=O
inhibition (enzyme activity, inhibitor; 0.3 µM): 19%

CN1CC(Oc2cnc(C#N)cc2-c2ccn3nc(NC(=O)C4CC4)cc3c2)C1
inhibition (enzyme activity, inhibitor; 1 µM): 10%

CCN(CC)c1ccc(C2=NNC(=O)CC2C)cc1[N+](=O)[O-] (stereo not shown)
remaining activity (enzyme activity, inhibitor; 10 µM): 105%

Cn1cncc1C1=CN(c2ncnc3[nH]cnc23)CCS1
inhibition (enzyme activity, inhibitor, radiometric; 2 µM): 43%

NS(=O)(=O)c1cc(NC(=O)Cc2ccccc2)ccc1Oc1cccc(Cl)c1
remaining binding (cell-free assay, competition with immobilised ligand; 1 µM): 100%

Nc1ncnc2occ(-c3ccc(NC(=O)Nc4cc(C(F)(F)F)ccc4F)cc3)c12
remaining signal (cell-free assay; 20 µM): 19%
